Data reported in ChEMBL document CHEMBL1156631 (J Med Chem, 2008).
Converted amounts (≈) assume the structure as drawn.

target: T1, Cannabinoid receptor 1 (Homo sapiens, UniProt P21554); experiment: Agonist activity at human CB1 receptor expressed in Sf9 cells by GTP-europium binding assay; conditions: not given
In short: (§1)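 Membranes were from Sf9 insect cells cotransfected with CB1 or CB2 plus Gαi3 (Bmax 1.7 pmol/mL). Compound (0.01 nM–10 µM, 1% DMSO final) was added to buffer with Hepes, BSA, 10 mM MgCl2, 150 mM NaCl, 5 µM GDP, 10 nM GTP-europium, saponin and membranes (CB1 4.5 µg/well, CB2 14 µg/well). 100% efficacy was set by 3 µM reference agonist.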

T1 sequence (P21554 whole entry): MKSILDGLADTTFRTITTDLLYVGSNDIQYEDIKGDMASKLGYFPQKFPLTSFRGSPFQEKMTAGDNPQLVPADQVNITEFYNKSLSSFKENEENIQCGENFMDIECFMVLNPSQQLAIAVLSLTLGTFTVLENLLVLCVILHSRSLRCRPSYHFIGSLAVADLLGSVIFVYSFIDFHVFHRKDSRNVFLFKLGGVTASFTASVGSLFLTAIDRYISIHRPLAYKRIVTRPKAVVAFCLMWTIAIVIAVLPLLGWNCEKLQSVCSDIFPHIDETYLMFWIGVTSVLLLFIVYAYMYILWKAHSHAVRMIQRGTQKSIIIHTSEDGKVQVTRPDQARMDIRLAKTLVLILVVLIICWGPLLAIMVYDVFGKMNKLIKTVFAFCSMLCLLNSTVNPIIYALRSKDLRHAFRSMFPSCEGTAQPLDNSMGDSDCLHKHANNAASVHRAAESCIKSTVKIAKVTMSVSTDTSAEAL

SMILES | EC50
Fc1ccc(-c2noc(CCCNc3cnc4ccc(OC(F)(F)F)cc4c3)n2)c(Cl)c1 | 1100 nM
O=C(CCc1nc(-c2ccc(F)cc2Cl)no1)Nc1cnc2ncc(Cl)cc2c1 | 2300 nM
CCn1c2ccccc2c2cc(NC(=O)CCc3nc(-c4ccccc4F)no3)ccc21 | > 10000 nM

target: T2, Cannabinoid receptor 2 (Homo sapiens, UniProt P34972); experiment: Agonist activity at human recombinant CB2 receptor expressed in Sf9 cells by GTP-europium binding assay; conditions: not given; in short: as §1
T2 sequence (P34972 whole entry): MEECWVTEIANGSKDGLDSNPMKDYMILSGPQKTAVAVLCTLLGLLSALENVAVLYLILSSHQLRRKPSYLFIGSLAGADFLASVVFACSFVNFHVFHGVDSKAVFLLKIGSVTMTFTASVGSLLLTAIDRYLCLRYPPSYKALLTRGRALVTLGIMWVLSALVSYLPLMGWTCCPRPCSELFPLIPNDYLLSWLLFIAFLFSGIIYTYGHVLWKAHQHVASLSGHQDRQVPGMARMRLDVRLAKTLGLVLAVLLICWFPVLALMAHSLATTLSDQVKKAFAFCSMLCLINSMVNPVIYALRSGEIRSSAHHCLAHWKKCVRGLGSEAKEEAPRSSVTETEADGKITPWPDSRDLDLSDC

SMILES | EC50
Fc1ccc(-c2noc(CCCNc3cnc4ccc(OC(F)(F)F)cc4c3)n2)c(Cl)c1 | 0.015 nM
O=C(CCc1nc(-c2ccc(F)cc2Cl)no1)Nc1cnc2ncc(Cl)cc2c1 | 3.3 nM

target: T1, Cannabinoid receptor 1; experiment: Agonist activity at human recombinant CB1 receptor expressed in Sf9 cells by GTP-europium binding assay relative to CP-55940; conditions: not given
In short: as §1, with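 “µg/well). Incubation was 45 min at room temperature, then filtration and washing, with fluorescence read at 615 nm.” for “µg/well).”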

SMILES | Emax
Fc1ccc(-c2noc(CCCNc3cnc4ccc(OC(F)(F)F)cc4c3)n2)c(Cl)c1 | 81%
O=C(CCc1nc(-c2ccc(F)cc2Cl)no1)Nc1cnc2ncc(Cl)cc2c1 | 43%

target: T2, Cannabinoid receptor 2; experiment: Agonist activity at human recombinant CB2 receptor expressed in Sf9 cells by GTP-europium binding assay relative to CP-55940; conditions: not given
In short: as §1, with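 “µg/well). Incubation was 45 min at room temperature, then filtration and washing, with fluorescence read at 615 nm.” for “µg/well).”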

SMILES | Emax
Fc1ccc(-c2noc(CCCNc3cnc4ccc(OC(F)(F)F)cc4c3)n2)c(Cl)c1 | 110%
O=C(CCc1nc(-c2ccc(F)cc2Cl)no1)Nc1cnc2ncc(Cl)cc2c1 | 110%
CCn1c2ccccc2c2cc(NC(=O)CCc3nc(-c4ccccc4F)no3)ccc21 | 100%

target: T1, Cannabinoid receptor 1; experiment: Agonist activity at human recombinant CB1 receptor expressed in CHO-K1 cells assessed as inhibition of forskolin-stimulated intracellular cAMP level; type: functional, cell-based; conditions: not given
In short: (§2)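 CHO-K1 cells stably expressing human or rat CB1 or CB2 were used. Compounds were diluted from DMSO into HBSS/HEPES/BSA buffer containing 60 µM forskolin, then combined with 5000 cells/well plus Alexa647 anti-cAMP antibody, 1 h at room temperature. A biotinylated-cAMP detection mix was added for another 1 h.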

SMILES | EC50
Fc1ccc(-c2noc(CCCNc3cnc4ccc(OC(F)(F)F)cc4c3)n2)c(Cl)c1 | 850 nM
O=C(CCc1nc(-c2ccc(F)cc2Cl)no1)Nc1cnc2ncc(Cl)cc2c1 | > 1000 nM
CCn1c2ccccc2c2cc(NC(=O)CCc3nc(-c4ccccc4F)no3)ccc21 | > 1000 nM

target: T2, Cannabinoid receptor 2; experiment: Agonist activity at human recombinant CB2 receptor expressed in CHO-K1 cells assessed as inhibition of forskolin-stimulated intracellular cAMP level; type: functional, cell-based; conditions: not given; in short: as §2

SMILES | EC50
Fc1ccc(-c2noc(CCCNc3cnc4ccc(OC(F)(F)F)cc4c3)n2)c(Cl)c1 | 2.3 nM
O=C(CCc1nc(-c2ccc(F)cc2Cl)no1)Nc1cnc2ncc(Cl)cc2c1 | 0.6 nM

target: T1, Cannabinoid receptor 1; experiment: Agonist activity at human recombinant CB1 receptor expressed in CHO-K1 cells assessed as inhibition of forskolin-stimulated intracellular cAMP level relative to CP-55940; type: functional, cell-based; conditions: not given
In short: as §2, with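 “h. Emission at 665 nm gave concentration-response curves and EC50; Emax is expressed as a percentage of the reference agonist maximum.” for “h.”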

SMILES | Emax
Fc1ccc(-c2noc(CCCNc3cnc4ccc(OC(F)(F)F)cc4c3)n2)c(Cl)c1 | 78%
O=C(CCc1nc(-c2ccc(F)cc2Cl)no1)Nc1cnc2ncc(Cl)cc2c1 | 30%

target: T2, Cannabinoid receptor 2; experiment: Agonist activity at human recombinant CB2 receptor expressed in CHO-K1 cells assessed as inhibition of forskolin-stimulated intracellular cAMP level relative to CP-55940; type: functional, cell-based; conditions: not given
In short: as §2, with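 “h. Emission at 665 nm gave concentration-response curves and EC50; Emax is expressed as a percentage of the reference agonist maximum.” for “h.”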

SMILES | Emax
Fc1ccc(-c2noc(CCCNc3cnc4ccc(OC(F)(F)F)cc4c3)n2)c(Cl)c1 | 110%
O=C(CCc1nc(-c2ccc(F)cc2Cl)no1)Nc1cnc2ncc(Cl)cc2c1 | 97%
CCn1c2ccccc2c2cc(NC(=O)CCc3nc(-c4ccccc4F)no3)ccc21 | 93%

target: Cannabinoid receptor 1 (Rattus norvegicus, UniProt P20272); experiment: Agonist activity at rat recombinant CB1 receptor expressed in CHO-K1 cells assessed as inhibition of forskolin-stimulated intracellular cAMP level; type: functional, cell-based; conditions: not given; in short: as §2
Sequence (P20272 whole entry): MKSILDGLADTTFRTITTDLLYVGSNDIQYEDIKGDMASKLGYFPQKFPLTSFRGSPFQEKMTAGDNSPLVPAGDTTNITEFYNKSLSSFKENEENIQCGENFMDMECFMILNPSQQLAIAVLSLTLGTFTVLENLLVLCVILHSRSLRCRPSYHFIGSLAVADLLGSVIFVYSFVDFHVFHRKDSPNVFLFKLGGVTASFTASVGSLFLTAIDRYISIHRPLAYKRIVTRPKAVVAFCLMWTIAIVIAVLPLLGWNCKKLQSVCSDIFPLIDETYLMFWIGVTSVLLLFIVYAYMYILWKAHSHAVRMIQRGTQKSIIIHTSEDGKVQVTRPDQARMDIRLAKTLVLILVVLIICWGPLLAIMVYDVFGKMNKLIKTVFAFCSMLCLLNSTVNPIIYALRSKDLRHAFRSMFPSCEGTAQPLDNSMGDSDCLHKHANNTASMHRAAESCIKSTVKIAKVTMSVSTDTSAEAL

SMILES | EC50
Fc1ccc(-c2noc(CCCNc3cnc4ccc(OC(F)(F)F)cc4c3)n2)c(Cl)c1 | 130 nM
O=C(CCc1nc(-c2ccc(F)cc2Cl)no1)Nc1cnc2ncc(Cl)cc2c1 | 220 nM
CCn1c2ccccc2c2cc(NC(=O)CCc3nc(-c4ccccc4F)no3)ccc21 | > 1000 nM

target: T3, Cannabinoid receptor 2 (Rattus norvegicus, UniProt Q9QZN9); experiment: Agonist activity at rat recombinant CB2 receptor expressed in CHO-K1 cells assessed as inhibition of forskolin-stimulated intracellular cAMP level; type: functional, cell-based; conditions: not given
T3 sequence (Q9QZN9 whole entry): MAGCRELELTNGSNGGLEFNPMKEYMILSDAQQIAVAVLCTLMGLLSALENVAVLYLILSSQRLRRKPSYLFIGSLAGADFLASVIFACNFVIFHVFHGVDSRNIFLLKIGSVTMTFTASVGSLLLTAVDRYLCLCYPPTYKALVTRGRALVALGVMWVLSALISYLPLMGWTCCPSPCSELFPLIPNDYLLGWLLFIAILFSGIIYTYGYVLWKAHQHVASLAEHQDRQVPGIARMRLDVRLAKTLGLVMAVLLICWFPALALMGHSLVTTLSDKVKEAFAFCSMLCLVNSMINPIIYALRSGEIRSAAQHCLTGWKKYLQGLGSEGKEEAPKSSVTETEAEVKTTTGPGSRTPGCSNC
In short: as §2, with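 “h. Emission at 665 nm gave concentration-response curves and EC50; Emax is expressed as a percentage of the reference agonist maximum.” for “h.”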

SMILES | EC50
Fc1ccc(-c2noc(CCCNc3cnc4ccc(OC(F)(F)F)cc4c3)n2)c(Cl)c1 | 1.3 nM
O=C(CCc1nc(-c2ccc(F)cc2Cl)no1)Nc1cnc2ncc(Cl)cc2c1 | 0.4 nM
CCn1c2ccccc2c2cc(NC(=O)CCc3nc(-c4ccccc4F)no3)ccc21 | 33 nM

target: Cannabinoid receptor 1 (Rattus norvegicus) (UniProt P20272); experiment: Agonist activity at rat recombinant CB1 receptor expressed in CHO-K1 cells assessed as inhibition of forskolin-stimulated intracellular cAMP level relative to CP-55940; type: functional, cell-based; conditions: not given
Sequence (P20272 whole entry): as the sequence (P20272 whole entry) above
In short: as §2, with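 “h. Emission at 665 nm gave concentration-response curves and EC50; Emax is expressed as a percentage of the reference agonist maximum.” for “h.”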

SMILES | Emax
Fc1ccc(-c2noc(CCCNc3cnc4ccc(OC(F)(F)F)cc4c3)n2)c(Cl)c1 | 120%
O=C(CCc1nc(-c2ccc(F)cc2Cl)no1)Nc1cnc2ncc(Cl)cc2c1 | 100%

target: T4, Cannabinoid receptor 2 (Rattus norvegicus) (UniProt Q9QZN9); experiment: Agonist activity at rat recombinant CB2 receptor expressed in CHO-K1 cells assessed as inhibition of forskolin-stimulated intracellular cAMP level relative to CP-55940; type: functional, cell-based; conditions: not given
T4 sequence (whole entry): T3 sequence (Q9QZN9 whole entry)
In short: as §2, with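 “h. Emission at 665 nm gave concentration-response curves and EC50; Emax is expressed as a percentage of the reference agonist maximum.” for “h.”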

SMILES | Emax
Fc1ccc(-c2noc(CCCNc3cnc4ccc(OC(F)(F)F)cc4c3)n2)c(Cl)c1 | 130%
O=C(CCc1nc(-c2ccc(F)cc2Cl)no1)Nc1cnc2ncc(Cl)cc2c1 | 100%
CCn1c2ccccc2c2cc(NC(=O)CCc3nc(-c4ccccc4F)no3)ccc21 | 91%

test system: Rattus norvegicus; experiment: Oral bioavailability in rat; type: ADME, organism-based; conditions: in vivo

SMILES | F
CCn1c2ccccc2c2cc(NC(=O)CCc3nc(-c4ccccc4F)no3)ccc21 | 13%

test system: not listed separately; experiment: Metabolic stability in human liver microsomes; type: ADME, Microsome; conditions: read-out: Stability

SMILES | microsomal CLint
O=C(CCc1nc(-c2ccc(F)cc2Cl)no1)Nc1cnc2ncc(Cl)cc2c1 | < 100 µL/min/mg
CCn1c2ccccc2c2cc(NC(=O)CCc3nc(-c4ccccc4F)no3)ccc21 | 274 µL/min/mg

test system: not listed separately; experiment: Metabolic stability in rat liver microsomes; type: ADME, Microsome; conditions: read-out: Stability

SMILES | microsomal CLint
O=C(CCc1nc(-c2ccc(F)cc2Cl)no1)Nc1cnc2ncc(Cl)cc2c1 | < 100 µL/min/mg
CCn1c2ccccc2c2cc(NC(=O)CCc3nc(-c4ccccc4F)no3)ccc21 | 198 µL/min/mg

test system: Rattus norvegicus; experiment: Clearance in rat at 0.5 mg/kg, iv; type: ADME, organism-based; set-up: dose 0.5 mg/kg, route intravenous; conditions: in vivo

SMILES | CL
CCn1c2ccccc2c2cc(NC(=O)CCc3nc(-c4ccccc4F)no3)ccc21 | 20 mL/min/kg

test system: not listed separately; experiment: Solubility in simulated intestinal fluid; type: physicochemical; conditions: read-out: Stability

SMILES | solubility
Fc1ccc(-c2noc(CCCNc3cnc4ccc(OC(F)(F)F)cc4c3)n2)c(Cl)c1 | 49 µg/mL (≈ 105 µM)
CCn1c2ccccc2c2cc(NC(=O)CCc3nc(-c4ccccc4F)no3)ccc21 | 2 µg/mL (≈ 4.67 µM)

test system: not listed separately; experiment: Cmax in rat at 10 mg/kg, po; type: ADME, organism-based; set-up: dose 10 mg/kg, route oral; conditions: in vivo

SMILES | Cmax
CCn1c2ccccc2c2cc(NC(=O)CCc3nc(-c4ccccc4F)no3)ccc21 | 100 ng/mL

test system: Rattus norvegicus; experiment: AUC in rat at 10 mg/kg, po; type: ADME, organism-based, Plasma; set-up: dose 10 mg/kg, route oral; conditions: in vivo

SMILES | AUC
CCn1c2ccccc2c2cc(NC(=O)CCc3nc(-c4ccccc4F)no3)ccc21 | 460 ng·h/mL

test system: Rattus norvegicus; experiment: Oral bioavailability in rat at 10 mg/kg; type: ADME, organism-based; conditions: in vivo

SMILES | F
CCn1c2ccccc2c2cc(NC(=O)CCc3nc(-c4ccccc4F)no3)ccc21 | 13%

test system: not listed separately; experiment: Half life in rat at 10 mg/kg, po; type: ADME, organism-based; set-up: dose 10 mg/kg, route oral; conditions: in vivo

SMILES | half-life
CCn1c2ccccc2c2cc(NC(=O)CCc3nc(-c4ccccc4F)no3)ccc21 | 1.6 h
